Experimental data reported in ChEMBL document CHEMBL4257502, “Anti-cancer effect of a novel 2,3-didithiocarbamate-substituted naphthoquinone as a tumor metabolic suppressor in vitro and in vivo” (Medchemcomm, 2018).
Values belong to the compound of their own block, whether it stands above or below them. Activity calls are given as the source filed them. No cut-off for these calls is given here.

Legend:
[1] = tested on: NCI-H1299; assay: Cytotoxicity against human NCI-H1299 cells after 48 hrs by MTS assay; assay type: functional, cell-based
Method in brief: (§1)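 Cells seeded at 5000–10 000 per well and treated 12 h later with a range of concentrations for 48 h. Viability read by MTS reduction. IC50 reported ± SD.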

[2] = tested on: HCT-116; assay: Cytotoxicity against human HCT116 cells assessed as reduction in ATP production at 10 to 20 uM after 6 hrs by CellTiter-Glo luminescent assay; assay type: functional, cell-based
Method in brief: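 HCT116 cells seeded at 5 × 10^5 per well in 6-well plates. Exposed 24 h later to 10 μM or 20 μM for 6 h. Cellular ATP read by CellTiter-Glo luminescence.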

[3] = target: T1, Pyruvate kinase PKM (Homo sapiens, UniProt P14618); assay: Inhibition of PKM2 in human HCT116 cells assessed as reduction in cMYC-induced GLUT1 gene expression at 20 uM after 8 hrs by RT-qPCR analysis; assay type: cell-based
Method in brief: (§2)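 HCT116 cells seeded at 5 × 10^5 per well and treated 24 h later with 20 μM for 8 h. RNA extracted with TRIzol and reverse-transcribed. GLUT1, LDH and CCND1 transcripts quantified by SYBR Green qPCR.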
Target sequence in this assay (P14618 2-531 limits assumed): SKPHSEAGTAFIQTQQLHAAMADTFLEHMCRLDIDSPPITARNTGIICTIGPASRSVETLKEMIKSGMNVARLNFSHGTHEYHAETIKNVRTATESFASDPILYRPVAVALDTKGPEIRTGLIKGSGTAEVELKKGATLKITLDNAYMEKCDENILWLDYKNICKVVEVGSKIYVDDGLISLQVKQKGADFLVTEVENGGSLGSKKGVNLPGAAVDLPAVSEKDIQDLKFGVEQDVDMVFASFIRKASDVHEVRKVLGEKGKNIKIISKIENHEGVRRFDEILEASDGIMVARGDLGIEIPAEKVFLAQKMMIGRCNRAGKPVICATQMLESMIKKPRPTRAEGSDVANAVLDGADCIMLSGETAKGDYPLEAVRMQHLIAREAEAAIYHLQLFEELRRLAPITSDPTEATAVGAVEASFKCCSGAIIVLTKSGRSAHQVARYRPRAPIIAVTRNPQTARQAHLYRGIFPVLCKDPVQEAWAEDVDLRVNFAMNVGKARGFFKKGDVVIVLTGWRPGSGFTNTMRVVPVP

[4] = species on record: Homo sapiens; assay: Selectivity ratio of IC50 for recombinant human N-terminal His-tagged PKM1 expressed in Escherichia coli to IC50 for recombinant human N-terminal His-tagged PKM2 expressed in Escherichia coli
[5] = target: T1, Pyruvate kinase PKM; assay: Inhibition of PKM2 in human HCT116 cells assessed as reduction in beta-catenin-induced CCND1 gene expression at 20 uM after 8 hrs by RT-qPCR analysis; assay type: cell-based; method in brief: as §2
Target sequence in this assay (P14618 2-531 limits assumed): as above

[6] = tested on: HCT-116; assay: Cytotoxicity against human HCT116 cells after 48 hrs by MTS assay; assay type: functional, cell-based; method in brief: as §1
[7] = tested on: B16; assay: Antitumor activity against mouse B16 cells implanted in C57BL/6 mouse assessed as tumor weight at 25 mg/kg, ip administered every 2 days for 12 days relative to control; assay type: functional
Method in brief: (§3)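 Female mice given 1 × 10^6 B16 cells subcutaneously in the armpit. Dosing began about 6 days later, once tumors appeared, with N = 7 per group. Compound or vehicle (5% v/v DMAC in olive oil) was given ip every two days at 25 or 50 mg kg–1. Tumor volume was measured every two days as V = L(S2)π/6. Tumors were weighed individually. T/C was taken as relative tumor volume growth rate.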

[8] = species on record: Homo sapiens; assay: Selectivity ratio of IC50 for recombinant human N-terminal His-tagged PKL expressed in Escherichia coli to IC50 for recombinant human N-terminal His-tagged PKM2 expressed in Escherichia coli
[9] = tested on: B16; assay: Cytotoxicity against mouse B16 cells after 48 hrs by MTS assay; assay type: functional, cell-based; method in brief: as §1
[10] = tested on: MDA-MB-231; assay: Cytotoxicity against human MDA-MB-231 cells after 48 hrs by MTS assay; assay type: functional, cell-based; method in brief: as §1
[11] = tested on: B16; assay: Antitumor activity against mouse B16 cells implanted in ip dosed C57BL/6 mouse assessed as tumor growth inhibition administered every 2 days for 12 days; assay type: functional, organism-based; method in brief: as §3
[12] = tested on: BEAS-2B; assay: Cytotoxicity against human BEAS2B cells after 48 hrs by MTS assay; assay type: cell-based; method in brief: as §1
[13] = target: T1, Pyruvate kinase PKM; assay: Inhibition of recombinant human N-terminal His-tagged PKM2 expressed in Escherichia coli preincubated for 25 mins in presence of PEP/FBP followed by ADP/NADH addition measured after 25 mins by PK-LDH assay
Target sequence in this assay (P14618 whole entry): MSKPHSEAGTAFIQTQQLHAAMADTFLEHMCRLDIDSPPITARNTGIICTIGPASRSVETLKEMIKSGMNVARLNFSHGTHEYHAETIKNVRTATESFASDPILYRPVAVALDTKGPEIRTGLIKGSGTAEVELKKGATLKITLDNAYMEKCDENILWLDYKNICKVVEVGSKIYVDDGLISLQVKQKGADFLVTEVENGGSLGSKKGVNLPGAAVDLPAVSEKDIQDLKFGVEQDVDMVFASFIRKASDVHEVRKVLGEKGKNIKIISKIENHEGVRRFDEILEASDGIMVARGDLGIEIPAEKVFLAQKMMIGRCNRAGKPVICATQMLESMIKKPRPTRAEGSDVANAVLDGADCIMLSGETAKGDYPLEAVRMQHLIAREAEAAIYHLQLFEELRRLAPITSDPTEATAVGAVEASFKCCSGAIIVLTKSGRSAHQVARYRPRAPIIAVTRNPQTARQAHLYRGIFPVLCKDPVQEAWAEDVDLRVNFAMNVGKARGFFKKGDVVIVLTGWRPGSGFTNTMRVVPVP

[14] = tested on: B16; assay: Antitumor activity against mouse B16 cells implanted in C57BL/6 mouse assessed as reduction in tumor weight at 50 mg/kg, ip administered every 2 days for 12 days relative to control; assay type: functional; design: scale not given: the % may be the effect or the level left; method in brief: as §3
[15] = tested on: HeLa; assay: Cytotoxicity against human HeLa cells after 48 hrs by MTS assay; assay type: functional, cell-based; method in brief: as §1
[16] = target: T1, Pyruvate kinase PKM; assay: Inhibition of PKM2 in human HCT116 cells measured after 8 hrs by fluorescent PK-LDH assay; assay type: cell-based
Method in brief: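 HCT116 cells exposed to 2.5, 5, 10 or 20 μM for 8 h, then lysed in NP40 buffer. Lysate pyruvate kinase activity was measured immediately by fluorescent PK–LDH coupled assay.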
Target sequence in this assay (P14618 2-531 limits assumed): as the sequence (P14618 2-531 limits assumed) above

[17] = tested on: spontaneous PTEN-deleted breast carcinoma (Mus musculus); assay: Antitumor activity against mouse spontaneous PTEN-deleted breast carcinoma assessed as reduction in tumor growth at 50 mg/kg, ip administered every 2 days for 36 days
[18] = tested on: Mus musculus; assay: Toxicity in C57BL/6 mouse implanted with mouse B16 cells assessed as effect on body weight at 25 to 50 mg/kg, ip administered every 2 days for 12 days; assay type: organism-based; conditions: in vivo; method in brief: as §3
[19] = target: T1, Pyruvate kinase PKM; assay: Inhibition of recombinant human N-terminal His-tagged PKM1 expressed in Escherichia coli preincubated for 25 mins in presence of PEP/FBP followed by ADP/NADH addition measured after 25 mins by PK-LDH assay
Target sequence in this assay (P14618 whole entry): as the sequence (P14618 whole entry) above

[20] = target: T1, Pyruvate kinase PKM; assay: Inhibition of PKM2 in human HCT116 cells assessed as reduction in cMYC-induced LDH gene expression at 20 uM after 8 hrs by RT-qPCR analysis; assay type: cell-based; method in brief: as §2
Target sequence in this assay (P14618 2-531 limits assumed): as the sequence (P14618 2-531 limits assumed) above

[21] = target: Pyruvate kinase PKLR (Homo sapiens, UniProt P30613); assay: Inhibition of recombinant human N-terminal His-tagged PKL expressed in Escherichia coli preincubated for 25 mins in presence of PEP/FBP followed by ADP/NADH addition measured after 25 mins by PK-LDH assay
[22] = tested on: MCF7; assay: Cytotoxicity against human MCF7 cells after 48 hrs by MTS assay; assay type: functional, cell-based; method in brief: as §1
[23] = tested on: spontaneous PTEN-deleted breast carcinoma (Mus musculus); assay: Antitumor activity against mouse spontaneous PTEN-deleted breast carcinoma assessed as reduction in tumor weight at 50 mg/kg, ip administered every 2 days for 36 days relative to control; design: scale not given: the % may be the effect or the level left
[24] = tested on: B16; assay: Antitumor activity against mouse B16 cells implanted in C57BL/6 mouse assessed as tumor volume at 50 mg/kg, ip administered every 2 days for 12 days measured during compound dosing relative to control; assay type: functional; method in brief: as §3

Sequence of Pyruvate kinase PKLR (P30613 whole entry): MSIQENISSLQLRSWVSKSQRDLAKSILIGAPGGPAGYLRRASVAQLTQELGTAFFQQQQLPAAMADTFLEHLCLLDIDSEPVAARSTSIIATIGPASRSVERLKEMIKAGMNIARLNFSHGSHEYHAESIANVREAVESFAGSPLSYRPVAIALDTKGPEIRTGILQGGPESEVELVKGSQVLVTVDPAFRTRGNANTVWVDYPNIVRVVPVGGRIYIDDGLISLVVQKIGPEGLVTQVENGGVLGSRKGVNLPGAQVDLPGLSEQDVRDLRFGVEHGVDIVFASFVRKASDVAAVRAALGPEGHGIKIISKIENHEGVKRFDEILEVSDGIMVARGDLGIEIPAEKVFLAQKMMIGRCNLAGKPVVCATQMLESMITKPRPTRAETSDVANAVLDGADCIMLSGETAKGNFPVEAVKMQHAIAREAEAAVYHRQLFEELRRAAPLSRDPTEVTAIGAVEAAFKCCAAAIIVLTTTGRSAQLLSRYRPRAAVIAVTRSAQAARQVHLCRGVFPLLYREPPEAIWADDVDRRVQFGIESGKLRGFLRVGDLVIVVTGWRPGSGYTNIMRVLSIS

- inhibition [3]: Active
- Ratio IC50 [4]: 5.8
- inhibition [5]: Active
- Ratio IC50 [8]: 3.3
- IC50 [13]: 880 nM
- inhibition [16]: Dose-dependent effect
- IC50 [19]: 5070 nM
- inhibition [20]: Active
- IC50 [21]: 2900 nM
SMILES: O=C1C(CSC(=S)N2CCCCC2)=C(CSC(=S)N2CCCCC2)C(=O)c2ccccc21
- Activity [1]: Dose-dependent effect
- IC50 ([1]; NCI-H1299, 48 h): 109 nM
- Activity [2]: Active
- Activity [6]: Dose-dependent effect
- IC50 ([6]; HCT-116, 48 h): 77 nM
- Activity [7]: 12%
- Activity [9]: Dose-dependent effect
- IC50 ([9]; B16, 48 h): 104 nM
- Activity [10]: Dose-dependent effect
- IC50 ([10]; MDA-MB-231, 48 h): 135 nM
- TGI [11]: Dose-dependent effect
- IC50 [12]: 32600 nM
- Activity [14]: 30%
- Activity [15]: Dose-dependent effect
- IC50 [15]: 124 nM
- Activity [17]: Active
- Activity [18]: Non-Toxic
- Activity [22]: Dose-dependent effect
- IC50 ([22]; MCF7, 48 h): 61 nM
- Activity [23]: 20%
- T/C [24]: 40%

- Ratio IC50 [4]: 1.5
- Ratio IC50 [8]: 4.5
SMILES: CC(C)=CC[C@@H](O)C1=CC(=O)c2c(O)ccc(O)c2C1=O
